Measurements from ChEMBL document CHEMBL4325870, “Synthesis and biological evaluation of 3-aryl-quinolin derivatives as anti-breast cancer agents targeting ERα and VEGFR-2” (Eur J Med Chem, 2019).
Active and inactive are the calls of the source. The rule behind the calls is not given here.

Each compound was assayed on MCF7 (assay: Cell cycle arrest in human MCF7 cells assessed as accumulation at S phase at 1.25 uM after 24 hrs by propidium iodide staining based flow cytometry (reference value: 18.93%)). Details: not given.
Format: functional
Summary of the method: (§1)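 MCF-7 cells exposed to 1.25 μM compound or DMSO vehicle for 12 h and 24 h. Cells washed in ice-cold PBS, pelleted, fixed in ice-cold 70% ethanol, RNase-treated (0.1 mg/mL), stained with propidium iodide, and analysed by flow cytometry for G1, S and G2 phase distribution.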

Compound | Activity [%]
COc1ccc(-c2cc3cc(OC)ccc3nc2Nc2ccc(NC(=O)CN3CCN(C)CC3)cc2)cc1 | 22.39

Each compound was assayed on MCF7 (assay: Antimigratory activity in human MCF7 cells assessed as inhibition of wound healing at 1.25 uM after 8 to 48 hrs by phase contrast microscopic analysis). Details: not given.
Format: functional, cell-based
Summary of the method: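 Wound-healing assay: MCF-7 monolayers grown to full confluence in 24-well plates, scratched with a tip, washed twice with PBS, then given serum-free 1640 medium with or without compound at 1.25 μM. Wound closure photographed by phase-contrast microscopy (100×) at 8, 16, 24/48 h; migration rate quantified from images.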

Compound | inhibition
CCN(CC)CCNC(=O)c1c(C)[nH]c(/C=C2\C(=O)Nc3ccc(F)cc32)c1C [SUNITINIB] | Active

The compounds below were run on MCF7 (assay: Cell cycle arrest in human MCF7 cells assessed as accumulation at G1 phase at 1.25 uM after 12 hrs by propidium iodide staining based flow cytometry (reference value: 46.25%)). Details: not given.
Format: functional
Summary of the method: as §1

Compound | Activity [%]
COc1ccc(-c2cc3cc(OC)ccc3nc2Nc2ccc(NC(=O)CN3CCN(C)CC3)cc2)cc1 | 51.18

Each compound was assayed on MCF7 (assay: Cell cycle arrest in human MCF7 cells assessed as accumulation at G2 phase at 1.25 uM after 24 hrs by propidium iodide staining based flow cytometry (reference value: 31.48%)). Details: not given.
Format: functional
Summary of the method: as §1

Compound | Activity [%]
COc1ccc(-c2cc3cc(OC)ccc3nc2Nc2ccc(NC(=O)CN3CCN(C)CC3)cc2)cc1 | 20.43

These compounds were tested against Vascular endothelial growth factor receptor 2 (Homo sapiens, UniProt P35968). Details: not given.
Chain of Vascular endothelial growth factor receptor 2 (P35968 whole entry): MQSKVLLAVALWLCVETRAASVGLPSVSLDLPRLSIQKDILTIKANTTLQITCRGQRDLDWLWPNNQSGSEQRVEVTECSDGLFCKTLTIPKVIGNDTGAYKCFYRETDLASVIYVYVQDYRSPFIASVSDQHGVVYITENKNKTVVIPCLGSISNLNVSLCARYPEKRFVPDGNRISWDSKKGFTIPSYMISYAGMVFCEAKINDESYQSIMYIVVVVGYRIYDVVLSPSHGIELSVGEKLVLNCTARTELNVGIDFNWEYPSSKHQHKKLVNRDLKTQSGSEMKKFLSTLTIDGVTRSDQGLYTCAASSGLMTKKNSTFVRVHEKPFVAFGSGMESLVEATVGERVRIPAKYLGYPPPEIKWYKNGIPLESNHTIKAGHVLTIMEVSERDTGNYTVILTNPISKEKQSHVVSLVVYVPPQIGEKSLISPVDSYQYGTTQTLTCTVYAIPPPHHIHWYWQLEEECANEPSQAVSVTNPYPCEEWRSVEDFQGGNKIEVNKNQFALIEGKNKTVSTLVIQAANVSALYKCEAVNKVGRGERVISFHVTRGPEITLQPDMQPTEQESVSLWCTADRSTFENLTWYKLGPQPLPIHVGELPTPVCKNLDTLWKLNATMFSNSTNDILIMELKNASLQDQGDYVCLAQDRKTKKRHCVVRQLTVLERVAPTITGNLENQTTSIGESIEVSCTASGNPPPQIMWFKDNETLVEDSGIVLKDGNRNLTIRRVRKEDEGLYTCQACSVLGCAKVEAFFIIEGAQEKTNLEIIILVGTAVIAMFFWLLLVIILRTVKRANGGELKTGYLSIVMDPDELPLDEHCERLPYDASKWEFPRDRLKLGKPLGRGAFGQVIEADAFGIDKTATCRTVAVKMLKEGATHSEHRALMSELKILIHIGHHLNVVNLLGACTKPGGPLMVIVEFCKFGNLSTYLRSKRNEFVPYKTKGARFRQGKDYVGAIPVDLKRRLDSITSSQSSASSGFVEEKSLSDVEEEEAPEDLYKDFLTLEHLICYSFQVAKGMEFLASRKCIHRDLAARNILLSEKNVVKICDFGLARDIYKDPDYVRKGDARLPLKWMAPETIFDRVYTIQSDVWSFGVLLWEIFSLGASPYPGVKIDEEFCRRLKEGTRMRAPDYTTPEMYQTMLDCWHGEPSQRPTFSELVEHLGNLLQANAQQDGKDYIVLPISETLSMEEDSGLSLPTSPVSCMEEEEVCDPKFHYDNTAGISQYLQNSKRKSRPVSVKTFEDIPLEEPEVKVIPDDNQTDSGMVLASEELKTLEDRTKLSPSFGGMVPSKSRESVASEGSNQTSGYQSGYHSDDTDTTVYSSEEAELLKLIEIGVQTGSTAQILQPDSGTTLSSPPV

Compound | IC50 [µM]
CCN(CC)CC(=O)Nc1ccc(Nc2nc3ccc(OC)cc3cc2-c2ccc(OC)cc2)cc1 | 0.081
CCN(CC)CC(=O)Nc1ccc(Nc2nc3cc(OC)ccc3cc2-c2ccc(OC)cc2)cc1 | 0.101
COc1ccc(-c2cc3cc(OC)ccc3nc2Nc2ccc(NC(=O)CN(C)C)cc2)cc1 | 0.109
COc1ccc(-c2cc3ccc(OC)cc3nc2Nc2ccc(NC(=O)CN3CCCCC3)cc2)cc1 | 0.079
COc1ccc(-c2cc3ccc(OC)cc3nc2Nc2ccc(NC(=O)CN3CCOCC3)cc2)cc1 | 0.11
COc1ccc(-c2cc3cc(OC)ccc3nc2Nc2ccc(NC(=O)CN3CCOCC3)cc2)cc1 | 0.117
COc1ccc(-c2cc3cc(OC)ccc3nc2Nc2ccc(NC(=O)CN3CCCCC3)cc2)cc1 | 0.08

Further lines, results first:

IC50 [µM] | Compound
0.104 | COc1ccc(-c2cc3ccc(OC)cc3nc2Nc2ccc(NC(=O)CN3CCN(C)CC3)cc2)cc1
0.114 | COc1ccc(-c2cc3ccc(OC)cc3nc2Nc2ccc(NC(=O)CN(C)C)cc2)cc1
0.131 | COc1ccc(-c2cc3cc(OC)ccc3nc2Nc2ccc(NC(=O)CN3CCCC3)cc2)cc1
0.086 | COc1ccc(-c2cc3cc(OC)ccc3nc2Nc2ccc(NC(=O)CN3CCN(C)CC3)cc2)cc1
0.125 | COc1ccc(-c2cc3ccc(OC)cc3nc2Nc2ccc(NC(=O)CN3CCCC3)cc2)cc1

Each compound was assayed on MCF7 (assay: Cell cycle arrest in human MCF7 cells assessed as accumulation at S phase at 1.25 uM after 12 hrs by propidium iodide staining based flow cytometry (reference value: 18.93%)). Details: not given.
Format: functional
Summary of the method: as §1

Compound | Activity [%]
COc1ccc(-c2cc3cc(OC)ccc3nc2Nc2ccc(NC(=O)CN3CCN(C)CC3)cc2)cc1 | 18.78

Each compound was assayed on HUVEC (assay: Antiproliferative activity against HUVEC after 48 hrs by MTT assay). Details: Homo sapiens.
Format: functional, cell-based
Summary of the method: (§2)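 Cells kept in RPMI1640 with 10% FBS and penicillin/streptomycin at 37 °C, 5% CO2. Seeded at 1 x 10^5/mL, grown 24 h, then exposed to compound-containing medium for 48 h; controls received 1% DMSO medium. MTT (5 mg/mL) added for 4 h in the dark, formazan dissolved in DMSO, absorbance read. Value is concentration giving 50% growth inhibition.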

Compound | IC50 [µM]
CCN(CC)CC(=O)Nc1ccc(Nc2nc3ccc(OC)cc3cc2-c2ccc(OC)cc2)cc1 | 45.6
COc1ccc(-c2cc3ccc(OC)cc3nc2Nc2ccc(NC(=O)CN3CCN(C)CC3)cc2)cc1 | 7.4
CCN(CC)CC(=O)Nc1ccc(Nc2nc3cc(OC)ccc3cc2-c2ccc(OC)cc2)cc1 | 14
COc1ccc(-c2cc3ccc(OC)cc3nc2Nc2ccc(NC(=O)CN(C)C)cc2)cc1 | 9.2
CCN(CC)CCNC(=O)c1c(C)[nH]c(/C=C2\C(=O)Nc3ccc(F)cc32)c1C [SUNITINIB] | 3.2
COc1ccc(-c2cc3cc(OC)ccc3nc2Nc2ccc(NC(=O)CN(C)C)cc2)cc1 | 22.2
COc1ccc(-c2cc3cc(OC)ccc3nc2Nc2ccc(NC(=O)CN3CCCC3)cc2)cc1 | 13.1
COc1ccc(-c2cc3ccc(OC)cc3nc2Nc2ccc(NC(=O)CN3CCCCC3)cc2)cc1 | 23.5
COc1ccc(-c2cc3ccc(OC)cc3nc2Nc2ccc(NC(=O)CN3CCOCC3)cc2)cc1 | 9.1
COc1ccc(-c2cc3cc(OC)ccc3nc2Nc2ccc(NC(=O)CN3CCN(C)CC3)cc2)cc1 | 7.4
COc1ccc(-c2cc3cc(OC)ccc3nc2Nc2ccc(NC(=O)CN3CCOCC3)cc2)cc1 | > 50
COc1ccc(-c2cc3ccc(OC)cc3nc2Nc2ccc(NC(=O)CN3CCCC3)cc2)cc1 | 8.6
COc1ccc(-c2cc3cc(OC)ccc3nc2Nc2ccc(NC(=O)CN3CCCCC3)cc2)cc1 | > 50

The compounds below were run against T1, Estrogen receptor (Homo sapiens, UniProt P03372) (assay: Displacement of fluorescent estrogen ligand from recombinant human full length untagged ERalpha expressed in Spodoptera frugiperda insect cells measured after 2 hrs by fluorescence polarization assay). Details: not given.
T1 sequence (P03372 whole entry): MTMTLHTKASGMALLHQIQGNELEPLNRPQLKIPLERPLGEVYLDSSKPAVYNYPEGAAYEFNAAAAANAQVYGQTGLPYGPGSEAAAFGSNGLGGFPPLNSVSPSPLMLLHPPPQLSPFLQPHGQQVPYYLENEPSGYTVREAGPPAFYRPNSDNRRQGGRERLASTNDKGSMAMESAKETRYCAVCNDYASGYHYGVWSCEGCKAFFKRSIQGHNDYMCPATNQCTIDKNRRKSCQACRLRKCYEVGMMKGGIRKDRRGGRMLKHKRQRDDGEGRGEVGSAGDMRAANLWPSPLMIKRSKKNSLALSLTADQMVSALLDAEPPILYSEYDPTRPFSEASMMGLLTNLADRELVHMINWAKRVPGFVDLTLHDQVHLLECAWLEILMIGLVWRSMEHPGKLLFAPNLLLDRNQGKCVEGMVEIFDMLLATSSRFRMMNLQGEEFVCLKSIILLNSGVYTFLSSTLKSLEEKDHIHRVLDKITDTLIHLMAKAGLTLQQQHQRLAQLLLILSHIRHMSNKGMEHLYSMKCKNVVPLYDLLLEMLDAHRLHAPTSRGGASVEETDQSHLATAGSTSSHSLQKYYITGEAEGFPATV

IC50 [µM] | Compound
2.33 | COc1ccc(-c2cc3ccc(OC)cc3nc2Nc2ccc(NC(=O)CN3CCN(C)CC3)cc2)cc1
1.78 | COc1ccc(-c2cc3cc(OC)ccc3nc2Nc2ccc(NC(=O)CN3CCN(C)CC3)cc2)cc1

These compounds were tested on MCF7 (assay: Effect on progesterone receptor mRNA expression in non-stimulated human MCF7 cells at 1 uM by SYBR green dye based RT-PCR analysis). Details: mcf7, 1 µM.
Format: ADME, cell-based
Summary of the method: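 Real-time PCR on MCF-7 cells given compound at 1 μM alone, without estradiol. Amplification: 95 °C 2 min, then 40 cycles of 95 °C 10 s, 60 °C 30 s, 95 °C 10 s. PgR mRNA normalised to GAPDH by the ΔΔCT method; mean ± SD, n=3.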

Compound | Activity
COc1ccc(-c2cc3cc(OC)ccc3nc2Nc2ccc(NC(=O)CN3CCN(C)CC3)cc2)cc1 | Non-Toxic
CC/C(=C(\c1ccccc1)c1ccc(OCCN(C)C)cc1)c1ccccc1 [TAMOXIFEN] | Non-Toxic

The compounds below were run on Ishikawa (assay: Stimulation of cell proliferation in human Ishikawa cells at 1 to 10 uM after 48 hrs by MTT assay). Details: not given.
Format: ADME, cell-based
Summary of the method: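 Ishikawa endometrial cells in RPMI1640 with 10% FBS, seeded at 1 x 10^5/mL, exposed 48 h to compound at 1 μM or 10 μM, then read by MTT assay (5 mg/mL MTT, 4 h, dark, DMSO solubilisation, absorbance).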

Compound | Activity
COc1ccc(-c2cc3ccc(OC)cc3nc2Nc2ccc(NC(=O)CN3CCN(C)CC3)cc2)cc1 | Non-Toxic
O=C(c1ccc(OCCN2CCCCC2)cc1)c1c(-c2ccc(O)cc2)sc2cc(O)ccc12 [RALOXIFENE] | Toxic
COc1ccc(-c2cc3cc(OC)ccc3nc2Nc2ccc(NC(=O)CN3CCN(C)CC3)cc2)cc1 | Non-Toxic
CC/C(=C(\c1ccccc1)c1ccc(OCCN(C)C)cc1)c1ccccc1 [TAMOXIFEN] | Toxic

The compounds below were run on MCF7 (assay: Cell cycle arrest in human MCF7 cells assessed as accumulation at G1 phase at 1.25 uM after 24 hrs by propidium iodide staining based flow cytometry (reference value: 46.25%)). Details: not given.
Format: functional
Summary of the method: as §1

Compound | Activity [%]
COc1ccc(-c2cc3cc(OC)ccc3nc2Nc2ccc(NC(=O)CN3CCN(C)CC3)cc2)cc1 | 54.63

These compounds were tested on MCF7 (assay: Antiproliferative activity against human MCF7 cells after 48 hrs by MTT assay). Details: MCF7, 48 h.
Format: functional, cell-based
Summary of the method: as §2

Compound | IC50 [µM]
CCN(CC)CC(=O)Nc1ccc(Nc2nc3ccc(OC)cc3cc2-c2ccc(OC)cc2)cc1 | > 50
CCN(CC)CC(=O)Nc1ccc(Nc2nc3cc(OC)ccc3cc2-c2ccc(OC)cc2)cc1 | 17.3
COc1ccc(-c2cc3cc(OC)ccc3nc2Nc2ccc(NC(=O)CN(C)C)cc2)cc1 | 39.5
COc1ccc(-c2cc3ccc(OC)cc3nc2Nc2ccc(NC(=O)CN3CCCCC3)cc2)cc1 | 47.9
COc1ccc(-c2cc3ccc(OC)cc3nc2Nc2ccc(NC(=O)CN3CCOCC3)cc2)cc1 | > 50
COc1ccc(-c2cc3cc(OC)ccc3nc2Nc2ccc(NC(=O)CN3CCOCC3)cc2)cc1 | > 50
COc1ccc(-c2cc3cc(OC)ccc3nc2Nc2ccc(NC(=O)CN3CCCCC3)cc2)cc1 | > 50

Second part, the compound after the results:

IC50 [µM] | Compound
2.8 | COc1ccc(-c2cc3ccc(OC)cc3nc2Nc2ccc(NC(=O)CN3CCN(C)CC3)cc2)cc1
9.6 | COc1ccc(-c2cc3ccc(OC)cc3nc2Nc2ccc(NC(=O)CN(C)C)cc2)cc1
7.29 | COc1ccc(-c2cc3cc(OC)ccc3nc2Nc2ccc(NC(=O)CN3CCCC3)cc2)cc1
12.5 | O=C(c1ccc(OCCN2CCCCC2)cc1)c1c(-c2ccc(O)cc2)sc2cc(O)ccc12 [RALOXIFENE]
1.8 | COc1ccc(-c2cc3cc(OC)ccc3nc2Nc2ccc(NC(=O)CN3CCN(C)CC3)cc2)cc1
6.6 | COc1ccc(-c2cc3ccc(OC)cc3nc2Nc2ccc(NC(=O)CN3CCCC3)cc2)cc1
16.7 | CC/C(=C(\c1ccccc1)c1ccc(OCCN(C)C)cc1)c1ccccc1 [TAMOXIFEN]

What follows are compounds tested on MCF7 (assay: Cell cycle arrest in human MCF7 cells assessed as accumulation at G2 phase at 1.25 uM after 12 hrs by propidium iodide staining based flow cytometry (reference value: 31.48%)). Details: not given.
Format: functional
Summary of the method: as §1

Compound | Activity [%]
COc1ccc(-c2cc3cc(OC)ccc3nc2Nc2ccc(NC(=O)CN3CCN(C)CC3)cc2)cc1 | 28.82

The compounds below were run on Ishikawa (assay: Antiproliferative activity against human Ishikawa cells after 48 hrs by MTT assay). Details: not given.
Format: functional
Summary of the method: as §2

Compound | Activity [µM]
CCN(CC)CC(=O)Nc1ccc(Nc2nc3ccc(OC)cc3cc2-c2ccc(OC)cc2)cc1 | >50
COc1ccc(-c2cc3ccc(OC)cc3nc2Nc2ccc(NC(=O)CN3CCN(C)CC3)cc2)cc1 | 3.8
CCN(CC)CC(=O)Nc1ccc(Nc2nc3cc(OC)ccc3cc2-c2ccc(OC)cc2)cc1 | 21.4
COc1ccc(-c2cc3ccc(OC)cc3nc2Nc2ccc(NC(=O)CN(C)C)cc2)cc1 | 8.4
CCN(CC)CCNC(=O)c1c(C)[nH]c(/C=C2\C(=O)Nc3ccc(F)cc32)c1C [SUNITINIB] | 14.3
COc1ccc(-c2cc3cc(OC)ccc3nc2Nc2ccc(NC(=O)CN(C)C)cc2)cc1 | >50
COc1ccc(-c2cc3cc(OC)ccc3nc2Nc2ccc(NC(=O)CN3CCCC3)cc2)cc1 | 10.3
COc1ccc(-c2cc3ccc(OC)cc3nc2Nc2ccc(NC(=O)CN3CCCCC3)cc2)cc1 | >50
O=C(c1ccc(OCCN2CCCCC2)cc1)c1c(-c2ccc(O)cc2)sc2cc(O)ccc12 [RALOXIFENE] | >50
COc1ccc(-c2cc3ccc(OC)cc3nc2Nc2ccc(NC(=O)CN3CCOCC3)cc2)cc1 | >50
COc1ccc(-c2cc3cc(OC)ccc3nc2Nc2ccc(NC(=O)CN3CCN(C)CC3)cc2)cc1 | 1.8
COc1ccc(-c2cc3cc(OC)ccc3nc2Nc2ccc(NC(=O)CN3CCOCC3)cc2)cc1 | >50
COc1ccc(-c2cc3ccc(OC)cc3nc2Nc2ccc(NC(=O)CN3CCCC3)cc2)cc1 | 8.2
CC/C(=C(\c1ccccc1)c1ccc(OCCN(C)C)cc1)c1ccccc1 [TAMOXIFEN] | >50
COc1ccc(-c2cc3cc(OC)ccc3nc2Nc2ccc(NC(=O)CN3CCCCC3)cc2)cc1 | >50
